Test results as given in ChEMBL document CHEMBL4831495, “Discovery of novel BCR-ABL PROTACs based on the cereblon E3 ligase design, synthesis, and biological evaluation” (Eur J Med Chem, 2021).
Active and inactive are the calls of the source. The calls are words filed in the database; no cut-off is given here.

Tests used:
K562 [1] = assay: Antiproliferative activity against human K562 cells assessed as cell growth inhibition measured after 48 hrs by CCK8 assay; format: functional, cell-based; settings: K562, 48 h
How it was run: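 Cells were seeded at 3000-20,000 per well and given 3-fold serial dilutions of compound in medium. After 2 days at 37 °C in 5% CO2, CCK-8 reagent was added for 2-4 h and absorbance was read at 450 nm.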

[2] = molecular target: T1, Protein cereblon/Tyrosine-protein kinase ABL1/Breakpoint cluster region protein (Homo sapiens, UniProt P00519+P11274+Q96SW2); assay: PROTAC activity at CRBN/Bcr-Abl in human K562 cells assessed as degrading activity by Western blotting analysis; format: cell-based
Target sequence in this assay (P00519 whole entry): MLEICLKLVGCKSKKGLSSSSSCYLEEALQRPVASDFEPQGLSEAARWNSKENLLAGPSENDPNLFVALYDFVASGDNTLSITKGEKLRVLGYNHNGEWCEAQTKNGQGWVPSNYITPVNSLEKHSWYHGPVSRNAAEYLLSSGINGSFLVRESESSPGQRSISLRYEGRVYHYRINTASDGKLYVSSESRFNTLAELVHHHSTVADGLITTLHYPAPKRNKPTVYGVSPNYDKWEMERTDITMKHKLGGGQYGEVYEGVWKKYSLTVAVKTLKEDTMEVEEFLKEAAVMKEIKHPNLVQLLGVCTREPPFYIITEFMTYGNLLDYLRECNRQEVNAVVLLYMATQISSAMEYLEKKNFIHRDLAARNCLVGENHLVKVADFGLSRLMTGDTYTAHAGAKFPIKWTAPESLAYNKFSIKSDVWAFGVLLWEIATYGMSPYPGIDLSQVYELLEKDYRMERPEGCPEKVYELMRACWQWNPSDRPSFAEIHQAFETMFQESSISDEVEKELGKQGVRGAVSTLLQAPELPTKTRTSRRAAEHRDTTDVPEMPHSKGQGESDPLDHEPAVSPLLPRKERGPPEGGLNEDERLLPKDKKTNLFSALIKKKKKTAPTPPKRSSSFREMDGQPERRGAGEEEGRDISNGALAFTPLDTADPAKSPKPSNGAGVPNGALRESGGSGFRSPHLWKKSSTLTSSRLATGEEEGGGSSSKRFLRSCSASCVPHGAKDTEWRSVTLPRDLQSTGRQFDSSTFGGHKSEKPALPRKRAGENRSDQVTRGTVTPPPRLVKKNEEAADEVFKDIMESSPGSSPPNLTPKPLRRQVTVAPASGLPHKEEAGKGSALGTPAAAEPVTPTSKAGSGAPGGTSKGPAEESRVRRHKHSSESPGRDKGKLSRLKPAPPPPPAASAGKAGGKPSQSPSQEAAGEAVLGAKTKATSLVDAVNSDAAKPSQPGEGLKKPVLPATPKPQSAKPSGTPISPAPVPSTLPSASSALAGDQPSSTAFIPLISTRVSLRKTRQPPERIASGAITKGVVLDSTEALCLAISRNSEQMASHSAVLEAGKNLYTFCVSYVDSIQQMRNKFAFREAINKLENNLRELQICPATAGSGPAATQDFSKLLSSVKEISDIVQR
Target sequence in this assay (P11274 whole entry): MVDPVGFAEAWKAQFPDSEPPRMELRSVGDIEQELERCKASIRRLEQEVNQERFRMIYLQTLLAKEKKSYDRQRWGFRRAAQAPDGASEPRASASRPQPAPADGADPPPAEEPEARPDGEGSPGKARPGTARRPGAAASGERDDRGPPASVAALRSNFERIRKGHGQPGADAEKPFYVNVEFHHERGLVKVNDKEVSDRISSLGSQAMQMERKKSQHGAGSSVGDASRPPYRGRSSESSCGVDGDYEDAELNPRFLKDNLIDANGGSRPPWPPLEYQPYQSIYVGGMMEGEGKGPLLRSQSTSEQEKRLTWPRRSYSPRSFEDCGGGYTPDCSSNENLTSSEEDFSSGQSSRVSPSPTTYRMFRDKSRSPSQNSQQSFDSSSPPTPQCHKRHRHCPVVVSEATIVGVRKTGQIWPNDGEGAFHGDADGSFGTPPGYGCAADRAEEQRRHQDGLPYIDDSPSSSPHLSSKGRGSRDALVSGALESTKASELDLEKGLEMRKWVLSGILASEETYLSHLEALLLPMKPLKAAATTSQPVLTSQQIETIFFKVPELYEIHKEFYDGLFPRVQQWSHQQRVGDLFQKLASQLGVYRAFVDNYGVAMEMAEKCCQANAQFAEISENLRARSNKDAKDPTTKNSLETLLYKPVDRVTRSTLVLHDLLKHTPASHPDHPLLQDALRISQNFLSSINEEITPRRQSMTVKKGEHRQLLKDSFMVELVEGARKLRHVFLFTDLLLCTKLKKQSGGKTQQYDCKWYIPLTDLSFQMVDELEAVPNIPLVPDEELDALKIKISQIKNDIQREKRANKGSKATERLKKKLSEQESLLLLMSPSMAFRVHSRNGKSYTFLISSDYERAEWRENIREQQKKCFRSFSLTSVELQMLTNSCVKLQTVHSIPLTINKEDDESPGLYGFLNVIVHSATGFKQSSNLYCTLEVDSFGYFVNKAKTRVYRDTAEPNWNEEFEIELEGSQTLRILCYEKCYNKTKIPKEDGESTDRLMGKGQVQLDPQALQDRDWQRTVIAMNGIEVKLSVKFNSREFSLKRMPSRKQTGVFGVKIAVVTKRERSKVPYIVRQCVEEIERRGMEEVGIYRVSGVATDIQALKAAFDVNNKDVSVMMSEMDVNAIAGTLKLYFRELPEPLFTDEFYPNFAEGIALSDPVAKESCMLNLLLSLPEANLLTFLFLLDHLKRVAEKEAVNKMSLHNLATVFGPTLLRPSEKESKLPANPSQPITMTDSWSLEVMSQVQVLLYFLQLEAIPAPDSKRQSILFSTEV
Target sequence in this assay (Q96SW2 whole entry): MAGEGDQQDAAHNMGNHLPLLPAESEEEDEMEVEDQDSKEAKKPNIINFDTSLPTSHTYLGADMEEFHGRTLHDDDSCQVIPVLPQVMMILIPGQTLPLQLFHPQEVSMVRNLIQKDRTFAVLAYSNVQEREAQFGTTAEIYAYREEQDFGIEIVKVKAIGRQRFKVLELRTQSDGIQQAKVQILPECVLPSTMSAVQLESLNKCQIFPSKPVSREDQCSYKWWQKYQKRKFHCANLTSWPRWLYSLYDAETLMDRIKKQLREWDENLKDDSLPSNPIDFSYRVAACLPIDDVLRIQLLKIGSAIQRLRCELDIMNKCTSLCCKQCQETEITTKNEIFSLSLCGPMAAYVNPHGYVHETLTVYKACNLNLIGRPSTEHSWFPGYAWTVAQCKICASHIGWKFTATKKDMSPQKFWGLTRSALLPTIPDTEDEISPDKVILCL

[3] = MRT (0 to t) in Wistar rat at 2 mg/kg, iv by LC-MS/MS analysis; format: ADME, organism-based; settings: in vivo
How it was run: (§1)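 Single intravenous dose of 2 mg/kg into the femoral vein of female Wistar rats, given as a solution in NMP/PEG200 (1:9, v/v). Plasma was collected by sublingual vein bleeding at 0.083, 0.25, 0.5, 1, 2, 4, 6, 8, 12 and 24 h from one group of rats (n = 3). Samples were extracted and quantified by LC-MS/MS, LOQ 2.5 ng/mL.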

[4] = Tmax in Wistar rat at 2 mg/kg, iv by LC-MS/MS analysis; format: ADME, organism-based; settings: in vivo; how it was run: as §1
[5] = AUC (0 to t) in Wistar rat at 2 mg/kg, iv by LC-MS/MS analysis; format: ADME, organism-based; design: dose 2 mg/kg; settings: in vivo; how it was run: as §1
[6] = Apparent volume of distribution during terminal state in Wistar rat at 2 mg/kg, iv by LC-MS/MS analysis; format: ADME, organism-based; settings: in vivo, read-out: Vz; how it was run: as §1
[7] = Half life in Wistar rat at 2 mg/kg, iv by LC-MS/MS analysis; format: ADME, organism-based; settings: in vivo; how it was run: as §1
[8] = Cmax in Wistar rat at 2 mg/kg, iv by LC-MS/MS analysis; format: ADME, organism-based; design: route intravenous, dose 2 mg/kg; settings: in vivo; how it was run: as §1
[9] = Apparent volume of distribution during steady state in Wistar rat at 2 mg/kg, iv by LC-MS/MS analysis; format: ADME, organism-based; settings: in vivo, read-out: Vdss; how it was run: as §1
[10] = Clearance in Wistar rat at 2 mg/kg, iv by LC-MS/MS analysis; format: ADME, organism-based; settings: in vivo; how it was run: as §1
[11] = molecular target: T1, Protein cereblon/Tyrosine-protein kinase ABL1/Breakpoint cluster region protein; assay: PROTAC activity at CRBN/Bcr-Abl in human K562 cells assessed as reduction in CRLK level after 16 hrs by Western blotting analysis; format: cell-based
Target sequence in this assay (P00519 whole entry, looked up): as the sequence (P00519 whole entry) above
Target sequence in this assay (P11274 whole entry, looked up): as the sequence (P11274 whole entry) above
Target sequence in this assay (Q96SW2 whole entry, looked up): as the sequence (Q96SW2 whole entry) above

K562 [12] = assay: Antitumor activity against human K562 cells xenografted in NOD-SCID mouse assessed as tumor growth inhibition at 1 mg/kg, ip administered daily 10 days; format: functional; settings: 240 h, time 10 day, read-out: TGI
How it was run: (§2)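 Mice carried K562-Luc xenografts, with 2 × 10^6 cells inoculated per mouse. Dosing began at a mean tumor volume of about 200 mm3. Drug in DMSO/PEG 400/40% hydroxypropyl-(1:3:6, vol/vol) was given ip once daily for 10 consecutive days at 1, 3 or 10 mg/kg. Calipers were used 2-3 times weekly, with V = L × W²/2, and TGI was calculated at day 10.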

[13] = system: Protein cereblon/Tyrosine-protein kinase ABL1/Breakpoint cluster region protein (Homo sapiens), P00519+P11274+Q96SW2 [V299L]; assay: PROTAC activity at CRBN/BCR-ABL V299L mutant in human K562 cells assessed as degradation by Western blot analysis relative to control; format: cell-based
How it was run: (§3)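 Cells plated at 3 × 10^5 cells/mL and exposed to compounds at the indicated concentrations and times. Cells were then harvested, washed in cold PBS and lysed in 1× SDS buffer with protease inhibitor cocktail. Protein was quantified by detergent-compatible Bradford assay, and BCR-ABL was detected by Western blot with a c-ABL antibody.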

[14] = molecular target: Protein cereblon/Platelet-derived growth factor receptor beta (Homo sapiens) (UniProt P09619+Q96SW2); assay: PROTAC activity at CRBN/PDGFRbeta in human K562 cells assessed as PDGFRbeta degrading activity by Western blotting analysis; format: cell-based
[15] = molecular target: T1, Protein cereblon/Tyrosine-protein kinase ABL1/Breakpoint cluster region protein; assay: PROTAC activity at CRBN/Bcr-Abl in human K562 cells assessed as reduction in STAT5 level after 16 hrs by Western blotting analysis; format: cell-based
How it was run: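 K562 cells were plated at 3 × 10^5 cells/mL and treated with graded concentrations for 16 h. Lysates in 1× SDS buffer with protease inhibitors were quantified by Bradford assay. Western blots were probed with antibodies against Stat5, phospho-Stat5 (Tyr694) and […], among others.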
Target sequence in this assay (P00519 whole entry, looked up): as the sequence (P00519 whole entry) above
Target sequence in this assay (P11274 whole entry, looked up): as the sequence (P11274 whole entry) above
Target sequence in this assay (Q96SW2 whole entry, looked up): as the sequence (Q96SW2 whole entry) above

[16] = molecular target: T1, Protein cereblon/Tyrosine-protein kinase ABL1/Breakpoint cluster region protein; assay: PROTAC activity at CRBN/Bcr-Abl in human K562 cells assessed as reduction in C-Abl level at 30 nM preincubated with proteasome inhibitor MG132 for 2 hrs and measured after 8 hrs by Western blotting analysis; format: cell-based
How it was run: (§4)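 K562 cells were pretreated for 2 h with MG132 ([…] as printed) or MLN4924 ([…] as printed), then exposed to degrader at 30 nM for 8 h. Cells were lysed in 1× SDS buffer with protease inhibitors, and protein was quantified by Bradford assay. BCR-ABL and c-ABL were detected by Western blot.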
Target sequence in this assay (P00519 whole entry, looked up): as the sequence (P00519 whole entry) above
Target sequence in this assay (P11274 whole entry, looked up): as the sequence (P11274 whole entry) above
Target sequence in this assay (Q96SW2 whole entry, looked up): as the sequence (Q96SW2 whole entry) above

[17] = molecular target: T1, Protein cereblon/Tyrosine-protein kinase ABL1/Breakpoint cluster region protein; assay: PROTAC activity at CRBN/Bcr-Abl in human K562 cells assessed as reduction in C-Abl level at 30 nM preincubated with NEDD8 inhibitor MLN4924 for 2 hrs and measured after 8 hrs by Western blotting analysis; format: cell-based; how it was run: as §4
Target sequence in this assay (P00519 whole entry, looked up): as the sequence (P00519 whole entry) above
Target sequence in this assay (P11274 whole entry, looked up): as the sequence (P11274 whole entry) above
Target sequence in this assay (Q96SW2 whole entry, looked up): as the sequence (Q96SW2 whole entry) above

[18] = molecular target: T1, Protein cereblon/Tyrosine-protein kinase ABL1/Breakpoint cluster region protein; assay: PROTAC activity at CRBN/Bcr-Abl in human K562 cells assessed as reduction in Bcr-Abl level at 30 nM preincubated with proteasome inhibitor MG132 for 2 hrs and measured after 8 hrs by Western blotting analysis; format: cell-based; how it was run: as §4
Target sequence in this assay (P00519 whole entry, looked up): as the sequence (P00519 whole entry) above
Target sequence in this assay (P11274 whole entry, looked up): as the sequence (P11274 whole entry) above
Target sequence in this assay (Q96SW2 whole entry, looked up): as the sequence (Q96SW2 whole entry) above

[19] = system: Protein cereblon/Tyrosine-protein kinase ABL1/Breakpoint cluster region protein (Homo sapiens), P00519+P11274+Q96SW2 [E255V]; assay: PROTAC activity at CRBN/BCR-ABL E255V mutant in human K562 cells assessed as degradation by Western blot analysis relative to control; format: cell-based; how it was run: as §3
[20] = molecular target: Protein cereblon/Proto-oncogene tyrosine-protein kinase Src (Homo sapiens) (UniProt P12931+Q96SW2); assay: PROTAC activity at CRBN/Src in human K562 cells assessed as Src degrading activity by Western blotting analysis; format: cell-based
Sequence of Protein cereblon/Proto-oncogene tyrosine-protein kinase Src (Homo sapiens) (P12931 whole entry, looked up): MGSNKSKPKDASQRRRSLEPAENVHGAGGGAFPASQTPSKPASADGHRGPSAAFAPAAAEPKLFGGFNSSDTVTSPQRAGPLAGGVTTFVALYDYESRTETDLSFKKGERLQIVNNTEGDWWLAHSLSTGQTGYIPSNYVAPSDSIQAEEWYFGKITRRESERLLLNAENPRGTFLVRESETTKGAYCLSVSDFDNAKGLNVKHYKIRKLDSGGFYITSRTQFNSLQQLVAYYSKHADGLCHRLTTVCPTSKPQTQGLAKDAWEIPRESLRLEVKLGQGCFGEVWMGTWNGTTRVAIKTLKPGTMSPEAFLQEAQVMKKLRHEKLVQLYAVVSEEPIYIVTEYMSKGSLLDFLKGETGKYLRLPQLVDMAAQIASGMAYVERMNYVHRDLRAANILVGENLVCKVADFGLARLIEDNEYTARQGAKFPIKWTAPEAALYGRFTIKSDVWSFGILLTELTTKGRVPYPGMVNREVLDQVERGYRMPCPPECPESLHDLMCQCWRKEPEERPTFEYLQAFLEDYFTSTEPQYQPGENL
Sequence of Protein cereblon/Proto-oncogene tyrosine-protein kinase Src (Homo sapiens) (Q96SW2 whole entry, looked up): as the sequence (Q96SW2 whole entry) above

[21] = Toxicity in NOD-SCID mouse xenografted with human K562 cells assessed as reduction in body weight at 100 mg/kg, ip measured on day 10; format: organism-based; settings: in vivo
K562 [22] = assay: Antitumor activity against human K562 cells xenografted in NOD-SCID mouse assessed as tumor growth inhibition at 10 mg/kg, ip administered daily 10 days; format: functional; settings: 240 h, time 10 day, read-out: TGI; how it was run: as §2
K562 [23] = assay: Antitumor activity against human K562 cells xenografted in NOD-SCID mouse assessed as tumor growth inhibition at 3 mg/kg, ip administered daily 10 days; format: functional; settings: 240 h, time 10 day, read-out: TGI; how it was run: as §2
[24] = system: Protein cereblon/Tyrosine-protein kinase ABL1/Breakpoint cluster region protein (Homo sapiens), P00519+P11274+Q96SW2 [F317L]; assay: PROTAC activity at CRBN/BCR-ABL F317L mutant in human K562 cells assessed as degradation by Western blot analysis relative to control; format: cell-based; how it was run: as §3
[25] = molecular target: T1, Protein cereblon/Tyrosine-protein kinase ABL1/Breakpoint cluster region protein; assay: PROTAC activity at CRBN/Bcr-Abl in human K562 cells assessed as reduction in Bcr-Abl level at 30 nM by Western blotting analysis; format: cell-based; settings: time 0-24 hrs
Target sequence in this assay (P00519 whole entry, looked up): as the sequence (P00519 whole entry) above
Target sequence in this assay (P11274 whole entry, looked up): as the sequence (P11274 whole entry) above
Target sequence in this assay (Q96SW2 whole entry, looked up): as the sequence (Q96SW2 whole entry) above

[26] = molecular target: T1, Protein cereblon/Tyrosine-protein kinase ABL1/Breakpoint cluster region protein; assay: PROTAC activity at CRBN/Bcr-Abl in human K562 cells assessed as reduction in Bcr-Abl level at 30 nM preincubated with NEDD8 inhibitor MLN4924 for 2 hrs and measured after 8 hrs by Western blotting analysis; format: cell-based; how it was run: as §4

Cc1nc(Nc2ncc(C(=O)Nc3c(C)cccc3Cl)s2)cc(N2CCN(CCCCCCOCCOCCOCCCCCC(=O)Nc3cccc4c3C(=O)N(C3CCC(=O)NC3=O)C4=O)CC2)n1 (stereo not drawn)
IC50 (K562 [1]): 4.1 nM

Cc1nc(Nc2ncc(C(=O)Nc3c(C)cccc3Cl)s2)cc(N2CCN(C(=O)CS(=O)(=O)c3cccc4c3C(=O)N(C3CCC(=O)NC3=O)C4=O)CC2)n1 (stereo not drawn)
IC50 (K562 [1]): 206 nM | DC50 [2]: 245 nM

Cc1nc(Nc2ncc(C(=O)Nc3c(C)cccc3Cl)s2)cc(N2CCN(C(=O)CCOCCOCCOCCOCCNc3cccc4c3C(=O)N(C3CCC(=O)NC3=O)C4=O)CC2)n1 (stereo not drawn)
IC50 (K562 [1]): 40.4 nM | DC50 [2]: 26.1 nM

Cc1nc(Nc2ncc(C(=O)Nc3c(C)cccc3Cl)s2)cc(N2CCN(C(=O)CCCCNc3cccc4c3C(=O)N(C3CCC(=O)NC3=O)C4=O)CC2)n1 (stereo not drawn)
IC50 (K562 [1]): 0.55 nM | DC50 [2]: 11 nM

Cc1nc(Nc2ncc(C(=O)Nc3c(C)cccc3Cl)s2)cc(N2CCN(C(=O)CSc3cccc4c3CN(C3CCC(=O)NC3=O)C4=O)CC2)n1 (stereo not drawn)
IC50 (K562 [1]): 5.7 nM | DC50 [2]: 8.9 nM

Cc1nc(Nc2ncc(C(=O)Nc3c(C)cccc3Cl)s2)cc(N2CCN(CCCCNc3cccc4c3C(=O)N(C3CCC(=O)NC3=O)C4=O)CC2)n1 (stereo not drawn)
MRT last [3]: 1.55 h | Tmax [4]: 4.8 min | AUC(0-t) [5]: 1330 ng·h/mL | Vd [6]: 4.02 L/kg | half-life [7]: 1.93 h | IC50 (K562 [1]): 0.28 nM | DC50 [2]: 2.7 nM | Cmax [8]: 1450 ng/mL | Vd [9]: 2.78 L/kg | clearance [10]: 24.1 mL/min/kg

Cc1nc(Nc2ncc(C(=O)Nc3c(C)cccc3Cl)s2)cc(N2CCN(CCCCC(=O)Nc3cccc4c3C(=O)N(C3CCC(=O)NC3=O)C4=O)CC2)n1 (stereo not drawn)
IC50 (K562 [1]): 4.6 nM | DC50 [2]: 10.1 nM

Cc1nc(Nc2ncc(C(=O)Nc3c(C)cccc3Cl)s2)cc(N2CCN(CCSc3cccc4c3C(=O)N(C3CCC(=O)NC3=O)C4=O)CC2)n1 (stereo not drawn)
inhibition [11]: Active | inhibition in vivo at 1 mg/kg (K562 [12]): 78.9% | Activity [13]: Active | MRT last [3]: 2 h | Activity [14]: inactive | inhibition [15]: Active | Tmax [4]: 4.8 min | inhibition [16]: Active | inhibition [17]: Active | AUC(0-t) [5]: 926 ng·h/mL | Vd [6]: 13 L/kg | half-life [7]: 4.23 h | inhibition [18]: Active | Activity [19]: Active | IC50 (K562 [1]): 0.49 nM | Activity [20]: inactive | DC50 [2]: 0.18 nM | Activity [21]: Non-Toxic | inhibition in vivo at 10 mg/kg (K562 [22]): 98.8% | inhibition in vivo at 3 mg/kg (K562 [23]): 93.8% | Activity [24]: Active | inhibition [25]: Active | Cmax [8]: 1500 ng/mL | Vd [9]: 5.23 L/kg | inhibition [26]: Active | clearance [10]: 35.7 mL/min/kg

Nc1cccc2c1C(=O)N(C1CCC(=O)NC1=O)C2=O (stereo not drawn) [POMALIDOMIDE]
IC50 (K562 [1]): > 10000 nM

Cc1nc(Nc2ncc(C(=O)Nc3c(C)cccc3Cl)s2)cc(N2CCN(C(=O)CCOCCOCCOCCNc3cccc4c3C(=O)N(C3CCC(=O)NC3=O)C4=O)CC2)n1 (stereo not drawn)
IC50 (K562 [1]): 14.8 nM | DC50 [2]: 18.4 nM

Nc1cccc2c1CN(C1CCC(=O)NC1=O)C2=O (stereo not drawn) [LENALIDOMIDE]
IC50 (K562 [1]): > 10000 nM

Cc1nc(Nc2ncc(C(=O)Nc3c(C)cccc3Cl)s2)cc(N2CCN(C(=O)CCCCCCNc3cccc4c3C(=O)N(C3CCC(=O)NC3=O)C4=O)CC2)n1 (stereo not drawn)
IC50 (K562 [1]): 1.47 nM | DC50 [2]: 9 nM
